Laboratory results: ChEMBL document CHEMBL4725492, “Dioxane-Linked Amide Derivatives as Novel Bacterial Topoisomerase Inhibitors against Gram-Positive Staphylococcus aureus” (ACS Med Chem Lett, 2020)
Values after ≈ are worked out from the molar mass of the structure shown.

How the values were obtained:
[1] = target: DNA gyrase (Staphylococcus aureus, UniProt P0A0K8+P20831); test: Inhibition of Staphylococcus aureus DNA gyrase using relaxed pBR322 as substrate by gel electrophoresis; format: protein-complex assay
[2] = system: Staphylococcus aureus; test: Antibacterial activity against Staphylococcus aureus D83N by CLSI based agar dilution method; format: functional
[3] = system: K562; test: Growth inhibition of human K562 cells incubated for 48 hrs by sulforhodamine B assay; format: functional
[4] = system: Staphylococcus aureus; test: Antibacterial activity against Staphylococcus aureus ATCC 29213 by CLSI based agar dilution method; format: functional
[5] = system: Staphylococcus aureus; test: Antibacterial activity against Staphylococcus aureus USA300 by CLSI based agar dilution method; format: functional
[6] = system: Staphylococcus aureus; test: Antibacterial activity against Staphylococcus aureus 3527 by CLSI based agar dilution method; format: functional
[7] = target: Topoisomerase IV (Staphylococcus aureus, UniProt P0C1S7+P0C1U9); test: Inhibition of Staphylococcus aureus topoisomerase-4 assessed as reduction in decatenation of kinetoplast DNA agarose gel electrophoresis method; format: protein-complex assay
[8] = Growth inhibition of human K/VP.5 cells incubated for 48 hrs by sulforhodamine B assay; format: functional
[9] = target: Voltage-gated inwardly rectifying potassium channel KCNH2 (Homo sapiens, UniProt Q12809); test: Inhibition of human ERG; settings: human
[10] = target: T1, DNA gyrase (Staphylococcus aureus) (UniProt P0A0K8+P20831); test: Inhibition of Staphylococcus aureus DNA gyrase assessed as single-strand break using relaxed pBR322 as substrate by ethidium bromide-based gel electrophoresis; format: protein-complex assay
Procedure, shortened: (§1)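 S. aureus gyrase-mediated DNA cleavage: compound was incubated with enzyme and DNA, and products were resolved on an ethidium-stained gel into negatively supercoiled, nicked (single-strand break) and linear (double-strand break) forms. Lane fluorescence was corrected for differential band emission. Percent of each form was calculated, and enzyme-only cleavage was subtracted. Concentrations spanned 0.1 nM–200 μM, with a 20 μM single-point screen. Results are mean ± SD or range.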

[11] = target: T1, DNA gyrase (Staphylococcus aureus); test: Inhibition of Staphylococcus aureus DNA gyrase assessed as double-strand break using relaxed pBR322 as substrate by ethidium bromide-based gel electrophoresis; format: protein-complex assay; settings: dose microM 0.0001-20; procedure, shortened: as §1
[12] = target: DNA topoisomerase 2-alpha (Homo sapiens, UniProt P11388); test: Inhibition of human topoisomerase 2alpha relative to control
Procedure, shortened: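 Human topoisomerase IIα decatenation activity was tested at a single concentration of 100 μM and reported as percent inhibition.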

COc1ccc2nccc(CC[C@H]3OC[C@H](NC(=O)c4ccc5c(c4)NC(=O)CS5)CO3)c2c1
IC50 [1]: 130 nM
MIC [2]: > 64 µg/mL
INH [3]: >200 µM
MIC [4]: 0.03 µg/mL (≈ 0.0626 µM)
MIC [5]: ≤ 0.125 µg/mL
MIC [6]: ≤ 0.125 µg/mL
IC50 [7]: 700 nM
INH [8]: >200 µM
INH [9]: > 30 µM
inhibition [10]: Dose-dependent effect
inhibition [11]: Dose-dependent effect
inhibition (INH) [12]: 37%
